Reference: ChEMBL document CHEMBL1649441, “Potency and bactericidal activity of iclaprim against recent clinical gram-positive isolates” (2009)
Values after ≈ are worked out from the molar mass of the structure shown.

Assays:
Type in all cases: functional
[1] = system: Streptococcus sp. 'group A'; experiment: Antibacterial activity against Beta-hemolytic Streptococcus group A assessed as inhibition of bacterial growth at 1 ug/ml by CLSI broth microdilution method
In short: (§1)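 Clinical isolates from skin/soft tissue, bloodstream and respiratory specimens were tested by broth microdilution per CLSI M7-A7 and M100-S18, with quality controls. Values are the number of isolates inhibited at each concentration, or MIC / percent susceptible. Highest concentration tested was 8 µg/ml for iclaprim and trimethoprim-sulfamethoxazole, and 64 µg/ml for trimethoprim.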

Enterococcus faecalis [2] = experiment: Antibacterial activity against Enterococcus faecalis assessed as inhibition of bacterial growth at 0.5 ug/ml by CLSI broth microdilution method; in short: as §1
Enterococcus faecalis [3] = experiment: Antibacterial activity against Enterococcus faecalis assessed as inhibition of bacterial growth at 0.03 ug/ml by CLSI broth microdilution method; in short: as §1
Enterococcus faecalis [4] = experiment: Antibacterial activity against Enterococcus faecalis assessed as inhibition of bacterial growth at 2 ug/ml by CLSI broth microdilution method; in short: as §1
Enterococcus faecalis [5] = experiment: Antibacterial activity against Enterococcus faecalis assessed as inhibition of bacterial growth at >8 ug/ml by CLSI broth microdilution method; in short: as §1
[6] = system: Streptococcus sp. 'group A'; experiment: Antibacterial activity against Beta-hemolytic Streptococcus group A assessed as inhibition of bacterial growth at […] by CLSI broth microdilution method; further: tested at 0.25 µg/mL
[7] = system: Streptococcus sp. 'group A'; experiment: Antibacterial activity against Beta-hemolytic Streptococcus group A assessed as inhibition of bacterial growth at 4 ug/ml by CLSI broth microdilution method; in short: as §1
[8] = system: Streptococcus sp. 'group B'; experiment: Antibacterial activity against Beta-hemolytic Streptococcus group B by CLSI broth microdilution method; in short: as §1
[9] = system: Streptococcus sp. 'group B'; experiment: Antibacterial activity against Beta-hemolytic Streptococcus group B assessed as inhibition of bacterial growth at 4 ug/ml by CLSI broth microdilution method; in short: as §1
Enterococcus faecium [10] = experiment: Antibacterial activity against Enterococcus faecium assessed as inhibition of bacterial growth at 0.06 ug/ml by CLSI broth microdilution method; in short: as §1
Enterococcus faecium [11] = experiment: Antibacterial activity against Enterococcus faecium assessed as inhibition of bacterial growth at 0.5 ug/ml by CLSI broth microdilution method
Staphylococcus aureus [12] = experiment: Antibacterial activity against Methicillin-resistant Staphylococcus aureus by CLSI broth microdilution method
Enterococcus faecalis [13] = experiment: Antibacterial activity against Enterococcus faecalis by CLSI broth microdilution method
Enterococcus faecium [14] = experiment: Antibacterial activity against Enterococcus faecium by CLSI broth microdilution method
[15] = system: Streptococcus sp. 'group A'; experiment: Antibacterial activity against Beta-hemolytic Streptococcus group A assessed as inhibition of bacterial growth at 0.06 ug/ml by CLSI broth microdilution method; in short: as §1
Staphylococcus aureus [16] = experiment: Antibacterial activity against Methicillin-sensitive Staphylococcus aureus assessed as inhibition of bacterial growth at 0.06 ug/ml by CLSI broth microdilution method; design: Activity: scale not given: the % may be the effect or the level left
[17] = system: Streptococcus sp. 'group A'; experiment: Antibacterial activity against Beta-hemolytic Streptococcus group A by CLSI broth microdilution method; in short: as §1
Staphylococcus aureus [18] = experiment: Antibacterial activity against Methicillin-sensitive Staphylococcus aureus assessed as inhibition of bacterial growth at 2 ug/ml by CLSI broth microdilution method
[19] = system: Streptococcus sp. 'group A'; experiment: Antibacterial activity against Beta-hemolytic Streptococcus group A assessed as inhibition of bacterial growth at 0.5 ug/ml by CLSI broth microdilution method; in short: as §1
Enterococcus faecium [20] = experiment: Antibacterial activity against Enterococcus faecium assessed as inhibition of bacterial growth at 0.03 ug/ml by CLSI broth microdilution method; in short: as §1
Enterococcus faecalis [21] = experiment: Antibacterial activity against Enterococcus faecalis assessed as inhibition of bacterial growth at 4 ug/ml by CLSI broth microdilution method; in short: as §1
Enterococcus faecalis [22] = experiment: Antibacterial activity against Enterococcus faecalis assessed as inhibition of bacterial growth at 0.06 ug/ml by CLSI broth microdilution method; in short: as §1
[23] = system: Streptococcus sp. 'group A'; experiment: Antibacterial activity against Beta-hemolytic Streptococcus group A assessed as inhibition of bacterial growth at 8 ug/ml by CLSI broth microdilution method; in short: as §1
[24] = system: Streptococcus sp. 'group B'; experiment: Antibacterial activity against Beta-hemolytic Streptococcus group B assessed as inhibition of bacterial growth at 0.06 ug/ml by CLSI broth microdilution method; in short: as §1
Staphylococcus aureus [25] = experiment: (§2) Antibacterial activity against Methicillin-sensitive Staphylococcus aureus assessed as inhibition of bacterial growth at […] by CLSI broth microdilution method; design: Activity: scale not given: the % may be the effect or the level left
Enterococcus faecalis [26] = experiment: (§3) Antibacterial activity against Enterococcus faecalis assessed as inhibition of bacterial growth at […] by CLSI broth microdilution method
[27] = system: Streptococcus sp. 'group B'; experiment: Antibacterial activity against Beta-hemolytic Streptococcus group B assessed as inhibition of bacterial growth at 0.03 ug/ml by CLSI broth microdilution method; in short: as §1
Staphylococcus aureus [28] = experiment: Antibacterial activity against Methicillin-resistant Staphylococcus aureus assessed as inhibition of bacterial growth at 2 ug/ml by CLSI broth microdilution method
In short: (§4)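 Recent clinical isolates from skin/soft tissue, bloodstream and respiratory specimens. Tested by broth microdilution per CLSI M7-A7 and M100-S18, with the appropriate quality controls. The thymidine content of the test medium was assessed to rule out artifactual inhibition.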

[29] = system: Streptococcus sp. 'group B'; experiment: Antibacterial activity against Beta-hemolytic Streptococcus group B assessed as inhibition of bacterial growth at 2 ug/ml by CLSI broth microdilution method; in short: as §1
Staphylococcus aureus [30] = experiment: Antibacterial activity against Methicillin-sensitive Staphylococcus aureus assessed as inhibition of bacterial growth at 8 ug/ml by CLSI broth microdilution method; in short: as §4
Staphylococcus aureus [31] = experiment: Antibacterial activity against Methicillin-resistant Staphylococcus aureus assessed as inhibition of bacterial growth at […] by CLSI broth microdilution method
[32] = system: Streptococcus sp. 'group B'; experiment: Antibacterial activity against Beta-hemolytic Streptococcus group B assessed as inhibition of bacterial growth at […] by CLSI broth microdilution method
Enterococcus faecalis [33] = experiment: as §3; remark: listed apart in the source
[34] = system: Streptococcus sp. 'group B'; experiment: Antibacterial activity against Beta-hemolytic Streptococcus group B assessed as inhibition of bacterial growth at 0.5 ug/ml by CLSI broth microdilution method; in short: as §1
Staphylococcus aureus [35] = experiment: Antibacterial activity against Methicillin-sensitive Staphylococcus aureus assessed as inhibition of bacterial growth at 0.5 ug/ml by CLSI broth microdilution method
Enterococcus faecium [36] = experiment: (§5) Antibacterial activity against Enterococcus faecium assessed as inhibition of bacterial growth at […] by CLSI broth microdilution method
Staphylococcus aureus [37] = experiment: Antibacterial activity against Methicillin-resistant Staphylococcus aureus assessed as inhibition of bacterial growth at 4 ug/ml by CLSI broth microdilution method; in short: as §4
[38] = system: Streptococcus sp. 'group B'; experiment: Antibacterial activity against Beta-hemolytic Streptococcus group B assessed as inhibition of bacterial growth at 1 ug/ml by CLSI broth microdilution method; in short: as §1
Enterococcus faecium [39] = experiment: as §5; remark: listed apart in the source
Staphylococcus aureus [40] = experiment: Antibacterial activity against Methicillin-resistant Staphylococcus aureus assessed as inhibition of bacterial growth at 0.5 ug/ml by CLSI broth microdilution method; in short: as §4
Enterococcus faecium [41] = experiment: Antibacterial activity against Enterococcus faecium assessed as inhibition of bacterial growth at 2 ug/ml by CLSI broth microdilution method
Staphylococcus aureus [42] = experiment: Antibacterial activity against Methicillin-resistant Staphylococcus aureus assessed as inhibition of bacterial growth at 8 ug/ml by CLSI broth microdilution method; in short: as §4
Staphylococcus aureus [43] = experiment: as §2; design: Activity: scale not given: the % may be the effect or the level left; remark: listed apart in the source

COc1cc(Cc2cnc(N)nc2N)cc(OC)c1OC [TRIMETHOPRIM]
inhibition at 1 µg/mL [1]: 99.5%
inhibition at 0.5 µg/mL (Enterococcus faecalis [2]): 62.9%
inhibition at 0.03 µg/mL (Enterococcus faecalis [3]): 0.6%
inhibition at 2 µg/mL (Enterococcus faecalis [4]): 67.7%
inhibition (INH) (Enterococcus faecalis [5]): 100%
inhibition at […] [6]: 84.6%
inhibition at 4 µg/mL [7]: 100%
MIC50 [8]: 1 µg/mL (≈ 3.44 µM)
MIC90 [8]: 4 µg/mL (≈ 13.8 µM)
inhibition at 4 µg/mL [9]: 99.5%
inhibition at 0.06 µg/mL (Enterococcus faecium [10]): 30.4%
inhibition at 0.5 µg/mL (Enterococcus faecium [11]): 37.6%
MIC50 (Staphylococcus aureus [12]): 1 µg/mL (≈ 3.44 µM)
MIC90 (Staphylococcus aureus [12]): 2 µg/mL (≈ 6.89 µM)
MIC50 (Enterococcus faecalis [13]): 0.25 µg/mL (≈ 0.861 µM)
MIC90 (Enterococcus faecalis [13]): > 64 µg/mL
MIC50 (Enterococcus faecium [14]): 32 µg/mL (≈ 110 µM)
MIC90 (Enterococcus faecium [14]): > 64 µg/mL
inhibition at 0.06 µg/mL [15]: 8.6%
Activity (Staphylococcus aureus [16]): 0.1%
MIC50 [17]: 0.25 µg/mL (≈ 0.861 µM)
MIC90 [17]: 0.5 µg/mL (≈ 1.72 µM)
inhibition at 2 µg/mL (Staphylococcus aureus [18]): 97.8%
inhibition at 0.5 µg/mL [19]: 98.5%
inhibition at 0.03 µg/mL (Enterococcus faecium [20]): 13.9%
inhibition at 4 µg/mL (Enterococcus faecalis [21]): 70%
inhibition at 0.06 µg/mL (Enterococcus faecalis [22]): 4.2%
inhibition at 8 µg/mL [23]: 100%
inhibition at 0.06 µg/mL [24]: 0%
Activity (Staphylococcus aureus [25]): 2.4%
inhibition at […] (Enterococcus faecalis [26]): 56.5%
inhibition at 0.03 µg/mL [27]: 0%
inhibition at 2 µg/mL (Staphylococcus aureus [28]): 92.1%
inhibition at 2 µg/mL [29]: 89.2%
inhibition at 8 µg/mL (Staphylococcus aureus [30]): 98.7%
inhibition at […] (Staphylococcus aureus [31]): 0.2%
inhibition at […] [32]: 0%
inhibition at […] (Enterococcus faecalis [33]): 29.7%
inhibition at 0.5 µg/mL [34]: 5.9%
inhibition at 0.5 µg/mL (Staphylococcus aureus [35]): 34.3%
inhibition at […] (Enterococcus faecium [36]): 37.3%
inhibition at 4 µg/mL (Staphylococcus aureus [37]): 92.5%
inhibition at 1 µg/mL [38]: 51%
inhibition at […] (Enterococcus faecium [39]): 36%
inhibition at 0.5 µg/mL (Staphylococcus aureus [40]): 47.7%
inhibition at 2 µg/mL (Enterococcus faecium [41]): 38.3%
inhibition at 8 µg/mL (Staphylococcus aureus [42]): 92.9%
Activity (Staphylococcus aureus [43]): 0.3%
